Data from ChEMBL document CHEMBL1131239, “Orally active benzamide antipsychotic agents with affinity for dopamine D2, serotonin 5-HT1A, and adrenergic alpha1 receptors” (J Med Chem, 1998).

Legend:
Rattus norvegicus [1] = assay: compound was tested for antipsychotic activity by conditioned avoidance response(CAR) assay in rats with a pretreatment period of 30 min upon intra peritoneal administration at a concentration of 5 mg/kg.; format: functional
How it was run: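 Rat conditioned avoidance test modified from Martin et al. Trained rats (N = 4) were run in 1-h sessions on two consecutive days. Fed animals had food and water until placed in the test chambers. Dosing was ip with 30 min pretreatment, and activity was expressed as percent inhibition at the stated dose.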

[2] = biological target: T1, Adrenergic receptor alpha-1 (Rattus norvegicus, UniProt P15823+P23944+P43140); assay: Binding affinity against Alpha-1 adrenergic receptor from rat cerebral cortex; format: tissue-based
T1 sequence (P15823 whole entry): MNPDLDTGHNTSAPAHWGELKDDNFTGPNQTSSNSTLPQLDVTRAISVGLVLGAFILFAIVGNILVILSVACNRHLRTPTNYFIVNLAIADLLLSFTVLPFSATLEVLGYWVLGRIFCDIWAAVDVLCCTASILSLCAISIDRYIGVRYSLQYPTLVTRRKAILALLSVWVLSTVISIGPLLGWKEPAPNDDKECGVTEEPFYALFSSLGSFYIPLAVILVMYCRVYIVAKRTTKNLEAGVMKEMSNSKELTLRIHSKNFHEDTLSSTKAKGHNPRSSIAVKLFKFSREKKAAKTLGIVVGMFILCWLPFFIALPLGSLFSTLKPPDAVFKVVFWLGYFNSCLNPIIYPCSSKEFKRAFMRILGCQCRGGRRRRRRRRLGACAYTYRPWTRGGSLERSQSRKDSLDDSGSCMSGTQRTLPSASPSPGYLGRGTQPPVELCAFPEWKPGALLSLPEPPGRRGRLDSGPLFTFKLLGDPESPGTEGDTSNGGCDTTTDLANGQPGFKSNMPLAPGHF
T1 sequence (P23944 whole entry): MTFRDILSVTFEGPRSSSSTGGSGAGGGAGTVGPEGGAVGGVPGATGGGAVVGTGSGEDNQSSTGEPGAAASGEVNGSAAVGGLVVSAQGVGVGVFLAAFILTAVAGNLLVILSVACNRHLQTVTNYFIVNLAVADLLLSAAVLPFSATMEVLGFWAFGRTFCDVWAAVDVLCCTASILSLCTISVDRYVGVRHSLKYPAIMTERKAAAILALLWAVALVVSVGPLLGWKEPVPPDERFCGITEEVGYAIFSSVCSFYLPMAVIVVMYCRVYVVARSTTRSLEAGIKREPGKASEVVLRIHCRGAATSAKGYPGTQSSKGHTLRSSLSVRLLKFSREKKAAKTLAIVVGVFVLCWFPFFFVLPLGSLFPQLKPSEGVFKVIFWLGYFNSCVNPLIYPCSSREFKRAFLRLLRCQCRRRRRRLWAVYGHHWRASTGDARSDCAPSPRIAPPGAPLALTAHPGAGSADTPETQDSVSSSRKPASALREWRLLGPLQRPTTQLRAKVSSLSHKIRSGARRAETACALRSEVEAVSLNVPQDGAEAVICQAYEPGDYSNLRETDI
T1 sequence (P43140 whole entry): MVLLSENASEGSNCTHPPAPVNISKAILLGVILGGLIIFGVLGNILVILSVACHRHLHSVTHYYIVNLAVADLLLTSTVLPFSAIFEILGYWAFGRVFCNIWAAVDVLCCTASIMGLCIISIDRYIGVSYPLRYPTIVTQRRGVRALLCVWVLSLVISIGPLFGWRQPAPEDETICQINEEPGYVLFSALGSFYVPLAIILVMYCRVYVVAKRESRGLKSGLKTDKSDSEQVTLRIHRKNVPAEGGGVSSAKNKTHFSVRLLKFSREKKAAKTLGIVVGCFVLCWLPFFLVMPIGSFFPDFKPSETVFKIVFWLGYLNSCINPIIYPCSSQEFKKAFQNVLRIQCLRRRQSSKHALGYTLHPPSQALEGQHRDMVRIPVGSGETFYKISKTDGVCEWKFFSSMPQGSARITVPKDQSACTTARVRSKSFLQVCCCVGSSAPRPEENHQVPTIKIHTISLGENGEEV

[3] = biological target: T2, 5-hydroxytryptamine receptor 1A (Rattus norvegicus, UniProt P19327); assay: Compound was evaluated for its binding affinity against 5-hydroxytryptamine 1A receptor from rat cerebral cortex; format: tissue-based
T2 sequence (P19327 whole entry): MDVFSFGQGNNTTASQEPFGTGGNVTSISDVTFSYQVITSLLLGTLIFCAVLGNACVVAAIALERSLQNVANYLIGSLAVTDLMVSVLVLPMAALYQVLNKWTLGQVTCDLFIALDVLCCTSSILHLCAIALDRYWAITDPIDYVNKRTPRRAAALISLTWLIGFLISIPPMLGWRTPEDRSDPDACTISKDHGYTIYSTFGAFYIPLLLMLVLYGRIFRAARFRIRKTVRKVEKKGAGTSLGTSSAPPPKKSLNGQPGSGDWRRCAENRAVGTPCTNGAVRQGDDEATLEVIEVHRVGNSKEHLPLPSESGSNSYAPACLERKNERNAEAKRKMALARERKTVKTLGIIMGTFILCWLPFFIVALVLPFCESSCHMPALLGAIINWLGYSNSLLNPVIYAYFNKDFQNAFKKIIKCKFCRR

Rattus norvegicus [4] = assay: (§1) compound was tested for antipsychotic activity by conditioned avoidance response(CAR) assay in rats with a pretreatment period of 30 min upon intra peritoneal administration at a concentration of 15 mg/kg.; format: functional
How it was run: (§2)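 Trained rats (N = 4) were run in 1-h sessions on two consecutive days, with the experimenter blind to drug and dose. Fed rats had food and water until placed in the test chambers. Fasted rats had no food overnight before the experiment.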

Rattus norvegicus [5] = assay: as §1; format: functional; remark: listed apart in the source
Rattus norvegicus [6] = assay: Percent catalepsy in male Spargue-Dawley rat at pretreatment time 60 mins and when administered ip at dose 50 mg/kg; format: functional; conditions: route intraperitoneal
How it was run: (§3)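 Catalepsy in rats, groups of five per drug treatment, scored blind to drug and dose. Each session included a saline or vehicle negative control and a haloperidol 2 mg/kg positive control. Deaths during the experiment were recorded in the catalepsy column as number dead out of five.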

Rattus norvegicus [7] = assay: Percent catalepsy in male Spargue-Dawley rat at pretreatment time 240 mins and when administered ip at dose 50 mg/kg; format: functional; conditions: route intraperitoneal; how it was run: as §3
Rattus norvegicus [8] = assay: compound was tested for antipsychotic activity by conditioned avoidance response(CAR) assay in rats with a pretreatment period of 30 min upon intra peritoneal administration at a concentration of 1 mg/kg.; format: functional; how it was run: as §2
Rattus norvegicus [9] = assay: compound was tested for antipsychotic activity by conditioned avoidance response(CAR) assay in rats with a pretreatment period of 60 min upon peroral administration at a concentration of 20 mg/kg.; format: functional; conditions: route oral
Rattus norvegicus [10] = assay: compound was tested for antipsychotic activity by conditioned avoidance response(CAR) assay in rats with a pretreatment period of 30 min upon peroral administration; format: functional; conditions: po; how it was run: as §2

| Ki [2] [nM] | Ki [3] [nM] | SMILES | inhibition in vivo at 5 mg/kg (Rattus norvegicus [1]) [%] | inhibition in vivo at 15 mg/kg (Rattus norvegicus [4]) [%] | inhibition in vivo at 15 mg/kg (Rattus norvegicus [5]) [%] | Catalepsy (Rattus norvegicus [6]) [%] | Catalepsy (Rattus norvegicus [7]) [%] | inhibition in vivo at 1 mg/kg (Rattus norvegicus [8]) [%] | inhibition in vivo at 20 mg/kg (Rattus norvegicus [9]) [%] | ED50 (Rattus norvegicus [10]) [mg/kg] |
| --- | --- | --- | --- | --- | --- | --- | --- | --- | --- | --- |
| 6.4 | 3.9 | CC(C)Oc1ccccc1N1CCN(Cc2cccc(C(=O)N3CCCCC3=O)c2)CC1 | -11.2 | -92.4 |  |  |  |  |  |  |
| 16 | 9.1 | CCCc1ccccc1N1CCN(Cc2cccc(C(=O)N3CCCCC3)c2)CC1 |  |  | -0.7 |  |  |  |  |  |
| 1.9 | 0.13 | CC(C)Oc1ccccc1N1CCN(Cc2cccc(C(=O)N3CCCCCCC3)c2)CC1 | -90.4 |  |  | 34.4 | 17.6 | -24.5 | -84.7 |  |
| 29 | 3.2 | CC(C)Oc1ccccc1N1CCN(Cc2cccc(C(=O)N3CCOCC3)c2)CC1 | -95.4 |  |  |  |  | -94.5 | -96.2 |  |
| 3.3 | 0.8 | O=C(c1cccc(CN2CCN(c3ccccc3C(F)(F)F)CC2)c1)N1CCCCC1 | -5.5 |  | -59.7 |  |  |  |  |  |
| 87 | > 1000 | CC(C)Oc1ccccc1N1CCN(C(C)c2cccc(C(=O)N3CCCCC3)c2)CC1 (stereo not given) |  | -7.1 |  |  |  |  |  |  |
| 3.3 | 0.8 | CCCCN(CCCC)C(=O)c1cccc(CN2CCN(c3ccccc3OC(C)C)CC2)c1 |  |  | -5.6 |  |  |  |  |  |
| 11.4 | 18 | CC(C)Oc1ccccc1N1CCN(Cc2cccc(C(N)=O)c2)CC1 | -88.5 |  |  |  |  | -3 | -1.1 |  |
| 3.4 | 4.1 | CC(C)Oc1ccccc1N1CCN(Cc2cccc(C(=O)NC3CCCCC3)c2)CC1 | -17.6 |  | -86.2 |  |  |  |  |  |
|  | 12 | O=C(c1cccc(CN2CCN(c3ncccn3)CC2)c1)N1CCCCC1 | -17.9 |  | -6.8 |  |  |  |  |  |
| 11.4 | 1.2 | O=C(c1cccc(CN2CCN(c3cccc(Cl)c3)CC2)c1)N1CCCCC1 | -36.1 |  |  | 21.8 | 33.9 |  | -27.9 |  |
| 562 | 2.3 | O=C(c1cccc(CN2CCN(c3cccc(C(F)(F)F)c3)CC2)c1)N1CCCCC1 | -3.7 |  | -71.6 |  |  |  |  |  |
| 13 | 0.21 | O=C(c1cccc(CN2CCN(c3ccc4ccoc4c3)CC2)c1)N1CCCCC1 | -82.4 |  |  |  |  |  |  |  |
| 19 | 2.5 | N#Cc1ccccc1N1CCN(Cc2cccc(C(=O)N3CCCCC3)c2)CC1 | -73.9 |  |  |  |  | -5.3 | -5.4 |  |
| > 1000 | 24 | O=C(c1cccc(CN2CCN(c3cccc([N+](=O)[O-])c3)CC2)c1)N1CCCCC1 | -1.3 |  | -77.7 |  |  |  |  |  |

Further lines, the compound ahead of its results:

| SMILES | Ki [2] [nM] | Ki [3] [nM] | inhibition in vivo at 5 mg/kg (Rattus norvegicus [1]) [%] | inhibition in vivo at 15 mg/kg (Rattus norvegicus [4]) [%] | inhibition in vivo at 15 mg/kg (Rattus norvegicus [5]) [%] | Catalepsy (Rattus norvegicus [6]) [%] | Catalepsy (Rattus norvegicus [7]) [%] | inhibition in vivo at 1 mg/kg (Rattus norvegicus [8]) [%] | inhibition in vivo at 20 mg/kg (Rattus norvegicus [9]) [%] | ED50 (Rattus norvegicus [10]) [mg/kg] |
| --- | --- | --- | --- | --- | --- | --- | --- | --- | --- | --- |
| CC(C)Oc1ccccc1N1CCN(Cc2cccc(C(=O)N3CCC3)c2)CC1 | 1.2 | 3.4 |  |  | -87 |  |  |  |  |  |
| CC(C)Oc1ccccc1N1CCN(Cc2cccc(C(=O)N(C)C3CCCCC3)c2)CC1 | 1.2 | 1.2 | -98.9 |  |  | 0 | 58.1 | -9.3 |  |  |
| O=C(c1cccc(CN2CCN(c3ccccc3Cl)CC2)c1)N1CCCCC1 | 16 | 8.2 | -67.9 |  | -68.6 |  |  |  |  |  |
| COCCN1CCN(Cc2cccc(C(=O)N3CCCCCC3)c2)CC1 | > 1000 |  |  |  |  |  |  |  |  |  |
| O=C(c1cccc(CN2CCN(c3ccccc3)CC2)c1)N1CCCCC1 | 44 | 7.2 | -2.2 |  | -82.1 |  |  |  |  |  |
| O=C(c1cccc(CN2CCN(CCO)CC2)c1)N1CCCCCC1 | > 1000 |  | -2.1 |  |  |  |  |  |  |  |
| O=C(c1cccc(CN2CCN(c3cccc4ccccc34)CC2)c1)N1CCCCC1 | 57 | 1.8 |  |  | -18.8 |  |  |  |  |  |
| CN1CCN(Cc2cccc(C(=O)N3CCCCC3)c2)CC1 | > 1000 |  |  |  | 0.4 |  |  |  |  |  |
| CC(C)Oc1ccccc1N1CCN(Cc2cccc(C(=S)N3CCCCC3)c2)CC1 | 2.3 | 1.1 | -71.6 |  |  |  |  |  |  |  |
| CC(C)Oc1cc(F)ccc1N1CCN(Cc2cccc(C(=O)N3CCCCC3)c2)CC1 | 6 | 4.2 | -82.6 |  |  | 45.2 | 50 | -22.6 |  |  |
| CC(C)Oc1ccccc1C1(O)CCN(Cc2cccc(C(=O)N3CCCCC3)c2)CC1 | 110 | > 1000 | 0.9 |  |  |  |  |  |  |  |
| CC(C)Oc1ccccc1N1CCN(Cc2cccc(C(=O)Nc3ccc(F)cc3)c2)CC1 | 11 | 11 |  |  | -2.5 |  |  |  |  |  |
| CC(C)Oc1ccccc1N1CCN(CCCCc2ccc(C(=O)N3CCCCC3)cc2)CC1 | 284 |  |  | -95.3 |  |  |  |  |  |  |
| CC(C)Oc1ccccc1N1CCN(CCc2ccc(C(=O)N3CCCCC3)cc2)CC1 | 2.1 | 2.5 |  | -98.2 |  |  |  | -1.1 |  |  |
| O=C(c1cccc(CN2CCN(c3ccccc3F)CC2)c1)N1CCCCC1 | 27 | 16 |  |  | -84.3 |  |  |  |  |  |
| CCN1CCCC1CNC(=O)c1cccc(CN2CCN(c3ccccc3OC(C)C)CC2)c1 (stereo not given) | 486 | 121 | -19.4 |  | -74.9 |  |  |  |  |  |
| O=C(c1cccc(CN2CCN(c3ccc(Cl)cc3)CC2)c1)N1CCCCC1 | 486 | 121 |  |  | -4.7 |  |  |  |  |  |
| CN1CCN(C2=Nc3cc(Cl)ccc3Nc3ccccc32)CC1 [CLOZAPINE] |  |  |  |  |  |  |  |  |  | 9.3 |
